Source: ChEMBL document CHEMBL2434891, “Design, synthesis, and in vitro cancer cell growth inhibition evaluation and antimalarial testing of trioxanes installed in cyclic 2-enoate substructures” (Eur J Med Chem, 2013)

What was measured:
HCT-15 = experiment: Cytotoxicity against human HCT15 cells after 72 hrs by SRB assay; assay type: functional; conditions: HCT-15, 72 h
St-4 = experiment: Cytotoxicity against human St-4 cells after 72 hrs by SRB assay; assay type: functional; conditions: St-4, 72 h
MKN-74 = experiment: Cytotoxicity against human MKN74 cells after 72 hrs by SRB assay; assay type: functional; conditions: MKN-74, 72 h
MKN-45 = experiment: Cytotoxicity against human MKN45 cells after 72 hrs by SRB assay; assay type: functional; conditions: MKN-45, 72 h
KM12 = experiment: Cytotoxicity against human KM12 cells after 72 hrs by SRB assay; assay type: functional; conditions: KM12, 72 h
SNB-78 = experiment: Cytotoxicity against human SNB78 cells after 72 hrs by SRB assay; assay type: functional; conditions: SNB-78, 72 h
HCC 2998 = experiment: Cytotoxicity against human HCC2998 cells after 72 hrs by SRB assay; assay type: functional; conditions: HCC 2998, 72 h
PC-3 = experiment: Cytotoxicity against human PC3 cells after 72 hrs by SRB assay; assay type: functional; conditions: PC-3, 72 h
[1] = Cytotoxicity against human HBC5 cells after 72 hrs by SRB assay; assay type: functional; conditions: HBC5, 72 h
LOX IMVI = experiment: Cytotoxicity against human LOXIMVI cells after 72 hrs by SRB assay; assay type: functional
MKN-7 = experiment: Cytotoxicity against human MKN7 cells after 72 hrs by SRB assay; assay type: functional; conditions: MKN-7, 72 h
OVCAR-5 = experiment: Cytotoxicity against human OVCAR5 cells after 72 hrs by SRB assay; assay type: functional; conditions: OVCAR-5, 72 h
SK-OV-3 = experiment: Cytotoxicity against human SKOV3 cells after 72 hrs by SRB assay; assay type: functional; conditions: SK-OV-3, 72 h
U-251 = experiment: Cytotoxicity against human U251 cells after 72 hrs by SRB assay; assay type: functional; conditions: U-251, 72 h
SF-295 = experiment: Cytotoxicity against human SF295 cells after 72 hrs by SRB assay; assay type: functional; conditions: SF-295, 72 h
OVCAR-4 = experiment: Cytotoxicity against human OVCAR4 cells after 72 hrs by SRB assay; assay type: functional; conditions: OVCAR-4, 72 h
DMS-114 = experiment: Cytotoxicity against human DMS114 cells after 72 hrs by SRB assay; assay type: functional; conditions: DMS-114, 72 h
SF-268 = experiment: Cytotoxicity against human SF268 cells after 72 hrs by SRB assay; assay type: functional; conditions: SF-268, 72 h
[2] = Cytotoxicity against human HBC4 cells after 72 hrs by SRB assay; assay type: functional; conditions: HBC4, 72 h
OVCAR-3 = experiment: Cytotoxicity against human OVCAR3 cells after 72 hrs by SRB assay; assay type: functional; conditions: OVCAR-3, 72 h
SF-539 = experiment: Cytotoxicity against human SF539 cells after 72 hrs by SRB assay; assay type: functional; conditions: SF-539, 72 h
SNB-75 = experiment: Cytotoxicity against human SNB75 cells after 72 hrs by SRB assay; assay type: functional; conditions: SNB-75, 72 h
DU-145 = experiment: Cytotoxicity against human DU145 cells after 72 hrs by SRB assay; assay type: functional; conditions: DU-145, 72 h
ACHN = experiment: Cytotoxicity against human ACHN cells after 72 hrs by SRB assay; assay type: functional
MDA-MB-231 = experiment: Cytotoxicity against human MDA-MB-231 cells after 72 hrs by SRB assay; assay type: functional; conditions: MDA-MB-231, 72 h
A549 = experiment: Cytotoxicity against human A549 cells after 72 hrs by SRB assay; assay type: functional, cell-based; conditions: A549, 72 h
Summary of the method: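 Adherent cells grown at 37 °C and 5% CO2. Seeded at 1×10^4/well 24 h before dosing, then 72 h at 10–0.01 µg/mL final. Fixed with cold 50% TCA, stained with 0.4% SRB, dye extracted in 10 mM Tris, read at 540 nm.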

[3] = Cytotoxicity against human BSY1 cells after 72 hrs by SRB assay; assay type: functional; conditions: BSY-1, 72 h
MKN-28 = experiment: Cytotoxicity against human MKN28 cells after 72 hrs by SRB assay; assay type: functional; conditions: MKN-28, 72 h
[4] = read-out: LC50 (the source's name)

In the case of `COc1ccc(C2O[C@]34CC(c5cccc(OC)c5)OC(=O)C3=C[C@@]2(C)OO4)cc1` (some centres undefined), the TGI (HCT-15) is reported as 17 µM, the GI50 (HCT-15; read-out: GI50) is reported as 3.7 µM and the CC50 (HCT-15; [4]) is reported as 100 µM. For the same compound, the TGI (St-4) was 45 µM, the GI50 (St-4; read-out: GI50) was 18 µM and the CC50 (St-4; [4]) was 100 µM. For the same compound, the TGI (MKN-74) was 37 µM, the GI50 (MKN-74; read-out: GI50) was 14 µM and the CC50 (MKN-74; [4]) was 96 µM. It also gave a TGI (MKN-45) of 30 µM, a GI50 (MKN-45; read-out: GI50) of 16 µM and a CC50 (MKN-45; [4]) of 57 µM. The TGI (KM12) was 39 µM, the GI50 (KM12; read-out: GI50) was 18 µM and the CC50 (KM12; [4]) was 85 µM. For the same compound, the TGI (SNB-78) was 34 µM, the GI50 (SNB-78; read-out: GI50) was 13 µM and the CC50 (SNB-78; [4]) was 90 µM. It also gave a TGI (HCC 2998) of 22 µM, a GI50 (HCC 2998; read-out: GI50) of 6.3 µM and a CC50 (HCC 2998; [4]) of 62 µM. The TGI (PC-3) was 27 µM, the GI50 (PC-3; read-out: GI50) was 13 µM and the CC50 (PC-3; [4]) was 56 µM. For the same compound, the TGI [1] was 4.1 µM, the GI50 ([1]; read-out: GI50) was 1.9 µM and the CC50 [1, 4] was 8.8 µM. It also gave a TGI (LOX IMVI) of 9 µM, a GI50 (LOX IMVI; read-out: GI50) of 1 µM and a CC50 (LOX IMVI; [4]) of 7.5 µM. It also gave a TGI (MKN-7) of 14 µM, a GI50 (MKN-7; read-out: GI50) of 3.4 µM and a CC50 (MKN-7; [4]) of 90 µM. For the same compound, the TGI (OVCAR-5) was 7.4 µM, the GI50 (OVCAR-5; read-out: GI50) was 2.8 µM and the CC50 (OVCAR-5; [4]) was 27 µM. For the same compound, the TGI (SK-OV-3) was 33 µM, the GI50 (SK-OV-3; read-out: GI50) was 1.9 µM and the CC50 (SK-OV-3; [4]) was 58 µM. It also gave a TGI (U-251) of 33 µM, a GI50 (U-251; read-out: GI50) of 16 µM and a CC50 (U-251; [4]) of 68 µM. It also gave a TGI (SF-295) of 33 µM, a GI50 (SF-295; read-out: GI50) of 18 µM and a CC50 (SF-295; [4]) of 60 µM. For the same compound, the TGI (OVCAR-4) was 11 µM, the GI50 (OVCAR-4; read-out: GI50) was 1.5 µM and the CC50 (OVCAR-4; [4]) was 42 µM. It also gave a TGI (DMS-114) of 20 µM, a GI50 (DMS-114; read-out: GI50) of 4.4 µM and a CC50 (DMS-114; [4]) of 95 µM. The TGI (SF-268) was 36 µM, the GI50 (SF-268; read-out: GI50) was 14 µM and the CC50 (SF-268; [4]) was 92 µM. For the same compound, the TGI [2] was 13 µM, the GI50 ([2]; read-out: GI50) was 3.7 µM and the CC50 [2, 4] was 38 µM. It also gave a TGI (OVCAR-3) of 5.1 µM, a GI50 (OVCAR-3; read-out: GI50) of 2.4 µM and a CC50 (OVCAR-3; [4]) of 13 µM. The TGI (SF-539) was 5.4 µM, the GI50 (SF-539; read-out: GI50) was 2.8 µM and the CC50 (SF-539; [4]) was 14 µM. It also gave a TGI (SNB-75) of 28 µM, a GI50 (SNB-75; read-out: GI50) of 12 µM and a CC50 (SNB-75; [4]) of 64 µM. It also gave a TGI (DU-145) of 31 µM, a GI50 (DU-145; read-out: GI50) of 16 µM and a CC50 (DU-145; [4]) of 57 µM. It also gave a TGI (ACHN) of 29 µM, a GI50 (ACHN; read-out: GI50) of 15 µM and a CC50 (ACHN; [4]) of 56 µM. The TGI (MDA-MB-231) was 18 µM, the GI50 (MDA-MB-231; read-out: GI50) was 5.4 µM and the CC50 (MDA-MB-231; [4]) was 51 µM. For the same compound, the TGI (A549) was 37 µM, the GI50 (A549; read-out: GI50) was 18 µM and the CC50 (A549; [4]) was 72 µM. It also gave a TGI [3] of 17 µM, a GI50 ([3]; read-out: GI50) of 5 µM and a CC50 [3, 4] of 46 µM. It also gave a TGI (MKN-28) of 36 µM, a GI50 (MKN-28; read-out: GI50) of 11 µM and a CC50 (MKN-28; [4]) of 100 µM.
